Measured values published in ChEMBL document CHEMBL1146083, “Novel potent and efficacious nonpeptidic urotensin II receptor agonists” (J Med Chem, 2006).
Calls of active or inactive are those of the source. No cut-off for these calls is given here.

Key:
[1] = target: T1, Urotensin-2 receptor (Homo sapiens) (UniProt Q9UKP6); test: (§1) Activity against human urotensin-2 receptor expressed in NIH3T3 cells; type: cell-based
T1 sequence (whole entry): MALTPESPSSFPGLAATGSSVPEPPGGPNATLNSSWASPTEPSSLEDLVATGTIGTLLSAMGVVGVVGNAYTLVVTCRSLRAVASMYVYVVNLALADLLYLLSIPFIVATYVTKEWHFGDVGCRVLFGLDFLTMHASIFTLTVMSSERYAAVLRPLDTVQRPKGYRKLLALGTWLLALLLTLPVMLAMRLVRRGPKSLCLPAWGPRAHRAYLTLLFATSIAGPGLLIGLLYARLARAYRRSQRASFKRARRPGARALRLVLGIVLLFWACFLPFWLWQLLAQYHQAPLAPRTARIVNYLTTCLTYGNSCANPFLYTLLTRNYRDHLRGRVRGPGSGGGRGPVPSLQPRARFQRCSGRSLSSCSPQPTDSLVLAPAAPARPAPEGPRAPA
In short: (§2)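 R-SAT functional agonist assay. NIH-3T3 cells grown to 80% confluence in DMEM with 10% bovine calf serum, then transfected for 18 h with human UII receptor plus β-galactosidase marker. Cells frozen, thawed and plated in DMEM with 0.4% calf serum and 30% UltraCulture onto compound. Five-day incubation in 5% CO2, then reporter read at 420 nm. Eight doses in triplicate; pEC50 averaged over 2-6 determinations; efficacy normalized to UII as 100%.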

Urotensin-2 receptor = target: T2, Urotensin-2 receptor (Homo sapiens, UniProt Q9UKP6); test: as §1; type: cell-based; in short: as §2
T2 sequence (Q9UKP6 whole entry): T1 sequence (whole entry)

Compound	Efficacy [1]	EC50 (Urotensin-2 receptor)	Log EC50 [1]
COc1ccc(NC(=O)NC(CCN(C)C)c2ccc(Cl)cc2)cc1 (configuration not stated)	195%	2000 nM	
CN(C)CCC(OC(=O)Nc1ccc(-c2ccccc2)cc1)c1ccc(Cl)cc1 (configuration not stated)	58%	269 nM	
COc1cccc(C(=O)OC(CCN(C)C)c2ccc(Cl)cc2)c1C (configuration not stated)	88%	1950 nM	
CN(C)CCC(OC(=O)Nc1ccc(C(F)(F)F)cc1)c1ccc(Cl)cc1 (configuration not stated)	94%	251 nM	
CO[C@@H](C(=O)N[C@@H](CCN(C)C)c1ccc(Cl)cc1)c1ccccc1	165%	871 nM	
CN(C)CCC(OC(=O)Nc1ccc(C(C)(C)C)cc1)c1ccc(Cl)cc1 (configuration not stated)	105%	1820 nM	
Cc1ccc(COC(CCN(C)C)c2ccc(Cl)cc2)cc1 (configuration not stated)			inactive
CN(C)CCC(NC(=O)c1ccc2c(c1)OCO2)c1ccc(Cl)cc1 (configuration not stated)	154%		
Cc1cccc(Cl)c1C(=O)NC(CCN(C)C)c1ccc(Cl)cc1 (configuration not stated)	105%		
COc1ccc(C(=O)NC(CCN(C)C)c2ccc(Cl)cc2)cc1 (configuration not stated)	162%		
CN(C)CCC(OC(=O)c1ccc2ccccc2c1)c1ccc(Cl)cc1 (configuration not stated)	49%		
CN(C)CCC(OC(=O)c1ccc(-c2ccccc2)cc1)c1ccc(Cl)cc1 (configuration not stated)	53%		
CN(C)CCC1(c2ccc(Cl)cc2)Cc2ccccc2C(=O)O1 (configuration not stated)	133%	1120 nM	
CN(C)CCC(NC(=O)NCc1ccccc1)c1ccc(Cl)cc1 (configuration not stated)	179%	2000 nM	
Cc1ccccc1C(=O)NC(CCN(C)C)c1ccc(Cl)cc1 (configuration not stated)	175%		
CO[C@@H](C(=O)N[C@H](CCN(C)C)c1ccc(Cl)cc1)c1ccccc1	112%	5010 nM	
COc1ccccc1COC(CCN(C)C)c1ccc(Cl)cc1 (configuration not stated)			inactive
Cc1cc2c(cc1C)C(=O)OC(CCN(C)C)(c1ccc(Cl)cc1)C2 (configuration not stated)	146%	135 nM	
CN(C)CCC(NC(=O)c1ccc(-c2ccccc2)cc1)c1ccc(Cl)cc1 (configuration not stated)	116%		
CN(C)CCC(NC(=O)Nc1ccc2ccccc2c1)c1ccc(Cl)cc1 (configuration not stated)	106%	288 nM	
CCc1ccccc1C(=O)N[C@@H](CCN(C)C)c1ccc(Cl)cc1	140%	1020 nM	
Cc1ccc(C)c(C(=O)NC(CCN(C)C)c2ccc(Cl)cc2)c1 (configuration not stated)	164%		

Compound	Efficacy [1]	EC50 (Urotensin-2 receptor)	Log EC50 [1]
CN(C)CCC(NC(=O)Nc1ccc(-c2ccccc2)cc1)c1ccc(Cl)cc1 (configuration not stated)	91%	145 nM	
Cc1ccc(C(=O)NC(CCN(C)C)c2ccc(Cl)cc2)c(C)c1 (configuration not stated)	147%		
CN(C)CC[C@@H](NC(=O)c1ccc(-c2ccccc2)cc1)c1ccc(Cl)cc1	96%	1450 nM	
COc1cccc(NC(=O)OC(CCN(C)C)c2ccc(Cl)cc2)c1 (configuration not stated)	136%		
CN(C)CC[C@H](NC(=O)c1ccc(-c2ccccc2)cc1)c1ccc(Cl)cc1	116%	32.4 nM	
CN(C)CCC(NS(=O)(=O)c1ccc2ccccc2c1)c1ccc(Cl)cc1 (configuration not stated)			inactive
CN(C)CCC(OC(=O)c1cccc2ccccc12)c1ccc(Cl)cc1 (configuration not stated)	95%		
CN(C)CCC(NC(=O)Cc1ccccc1)c1ccc(Cl)cc1 (configuration not stated)	155%		
Cc1c(Cl)cccc1C(=O)OC(CCN(C)C)c1ccc(Cl)cc1 (configuration not stated)	118%		
Cc1cc(C)c(C(=O)OC(CCN(C)C)c2ccc(Cl)cc2)cc1C (configuration not stated)	60%		
COc1ccc(NC(=O)OC(CCN(C)C)c2ccc(Cl)cc2)cc1 (configuration not stated)	170%	1660 nM	
COc1cccc(NC(=O)NC(CCN(C)C)c2ccc(Cl)cc2)c1 (configuration not stated)	146%		
CN(C)CCC(NC(=O)c1ccc(Oc2ccccc2)cc1)c1ccc(Cl)cc1 (configuration not stated)	89%		
Cc1ccsc1C(=O)OC(CCN(C)C)c1ccc(Cl)cc1 (configuration not stated)	119%		
CN(C)CCC(NC(=O)Nc1ccc(C(C)(C)C)cc1)c1ccc(Cl)cc1 (configuration not stated)	103%	275 nM	
CN(C)CCC(NC(=O)Nc1ccc(C(F)(F)F)cc1)c1ccc(Cl)cc1 (configuration not stated)	105%	117 nM	
Cc1c(Cl)cccc1C(=O)NC(CCN(C)C)c1ccc(Cl)cc1 (configuration not stated)	142%		
COc1cccc(C(=O)NC(CCN(C)C)c2ccc(Cl)cc2)c1C (configuration not stated)	179%		
CN(C)CC[C@H](NC(=O)c1ccc2ccccc2c1)c1ccc(Cl)cc1	109%	407 nM	
Cc1cc(Br)ccc1C(=O)OC(CCN(C)C)c1ccc(Cl)cc1 (configuration not stated)	95%		
Cc1cccc(C(=O)NC(CCN(C)C)c2ccc(Cl)cc2)c1C (configuration not stated)	159%		
Cc1ccc(C(=O)OC(CCN(C)C)c2ccc(Cl)cc2)cc1 (configuration not stated)	56%		

Compound	Efficacy [1]	EC50 (Urotensin-2 receptor)	Log EC50 [1]
CN(C)CCC(OC(=O)Nc1ccc(Oc2ccccc2)cc1)c1ccc(Cl)cc1 (configuration not stated)	107%	191 nM	
CN(C)CCC(NC(=O)c1ccc(C(F)(F)F)cc1)c1ccc(Cl)cc1 (configuration not stated)	115%	77.6 nM	
CCc1ccccc1C(=O)OC(CCN(C)C)c1ccc(Cl)cc1 (configuration not stated)	128%		
Cc1ccccc1NC(=O)NC(CCN(C)C)c1ccc(Cl)cc1 (configuration not stated)	175%		
CN(C)CCC(NC(=O)c1ccc(N(C)C)cc1)c1ccc(Cl)cc1 (configuration not stated)	150%		
CN(C)CCC(NC(=O)Nc1ccc(Oc2ccccc2)cc1)c1ccc(Cl)cc1 (configuration not stated)	108%	110 nM	
CN(C)CCC(OC(=O)Nc1ccc2ccccc2c1)c1ccc(Cl)cc1 (configuration not stated)	89%	525 nM	
CN(C)CCC(OC(=O)c1cn(C)c2ccccc12)c1ccc(Cl)cc1 (configuration not stated)	104%	1510 nM	
CN(C)CCC(OC(=O)c1ccc(C(F)(F)F)cc1)c1ccc(Cl)cc1 (configuration not stated)	47%	1740 nM	
Cc1ccc(S(=O)(=O)NC(CCN(C)C)c2ccc(Cl)cc2)cc1 (configuration not stated)	74%		
Cc1cc(C)c(C(=O)NC(CCN(C)C)c2ccc(Cl)cc2)cc1C (configuration not stated)	159%		
CN(C)CCC(OC(=O)NCc1ccccc1)c1ccc(Cl)cc1 (configuration not stated)	180%		
COc1ccc(C(=O)OC(CCN(C)C)c2ccc(Cl)cc2)cc1 (configuration not stated)	84%	2190 nM	
Cc1ccccc1C(=O)OC(CCN(C)C)c1ccc(Cl)cc1 (configuration not stated)	126%		
CN(C)CCC(NS(=O)(=O)c1ccc(-c2ccccc2)cc1)c1ccc(Cl)cc1 (configuration not stated)			inactive
Cc1ccc(C)c(C(=O)OC(CCN(C)C)c2ccc(Cl)cc2)c1 (configuration not stated)	86%		
CN(C)CCC(OC(=O)c1cc2ccccc2n1C)c1ccc(Cl)cc1 (configuration not stated)	73%	1380 nM	
Cc1ccccc1NC(=O)OC(CCN(C)C)c1ccc(Cl)cc1 (configuration not stated)	176%		
Cc1cccc(C(=O)OC(CCN(C)C)c2ccc(Cl)cc2)c1C (configuration not stated)	91%	1150 nM	
CN(C)CCC(NC(=O)c1ccccc1)c1ccc(Cl)cc1 (configuration not stated)	158%		
